Assay results as given in ChEMBL document CHEMBL1140458, “Design and synthesis of novel antibacterial peptide-resin conjugates” (Bioorg Med Chem Lett, 2007).
≈ marks a conversion by molar mass, not a printed value. Residues, ends and D or L forms follow the SMILES beside them.

Assays:
[1] = Cytotoxicity against human erythrocytes assessed as hemolysis; assay type: cell-based; settings: erythrocyte
[2] = system: Micrococcus luteus; experiment: Antibacterial activity against Micrococcus luteus ATCC 9341 by microdilution method; assay type: functional
Outline: (§1)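 Modified microdilution method. For the resin conjugates, the amount added to the medium volume was based on the total peptide quantity bound to the resin, as calculated by Fmoc titration.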

[3] = system: Escherichia coli; experiment: Antibacterial activity against Escherichia coli ATCC 25922 by microdilution method; assay type: functional; outline: as §1
[4] = system: Staphylococcus aureus; experiment: Antibacterial activity against Staphylococcus aureus ATCC 6538 by microdilution method; assay type: functional; outline: as §1
[5] = system: Pseudomonas aeruginosa; experiment: Antibacterial activity against Pseudomonas aeruginosa ATCC 9027 by microdilution method; assay type: functional; outline: as §1

| SMILES | Activity [1] | MIC [2] [µg/mL] | MIC [3] [µg/mL] | MIC [4] [µg/mL] | MIC [5] [µg/mL] |
| --- | --- | --- | --- | --- | --- |
| CC(C)[C@H](NC(=O)[C@H](CCCCN)NC(=O)[C@@H](NC(=O)[C@H](CCCCN)NC(=O)[C@H](Cc1ccccc1)NC(=O)[C@H](CCCCN)NC(=O)[C@@H](NC(=O)[C@H](CCCCN)NC(=O)[C@@H](N)Cc1ccccc1)C(C)C)C(C)C)C(=O)N[C@@H](CCCCN)C(N)=O (H-FKVKFKVKVK-NH2) | Not Active | 3.12 (≈ 2.5 µM) | 3.12 (≈ 2.5 µM) | 1.56 (≈ 1.25 µM) | 6.25 (≈ 5 µM) |
| CC(C)[C@H](NC(=O)[C@H](CCCCN)NC(=O)[C@H](CCCCN)NC(=O)[C@H](CCCCN)NC(=O)[C@H](CCCCN)NC(=O)[C@H](CCCCN)NC(=O)[C@@H](NC(=O)[C@@H](NC(=O)[C@@H](N)Cc1ccccc1)C(C)C)C(C)C)C(=O)N[C@@H](Cc1ccccc1)C(N)=O (H-FVVKKKKKVF-NH2) |  | > 400 | > 400 | > 400 | > 400 |
| CC[C@H](C)[C@H](NC(=O)CN)C(=O)NCC(=O)N[C@@H](CCCCN)C(=O)N[C@@H](Cc1ccccc1)C(=O)N[C@@H](CC(C)C)C(=O)N[C@@H](Cc1c[nH]cn1)C(=O)N[C@@H](CO)C(=O)N[C@@H](C)C(=O)N[C@@H](CCCCN)C(=O)N[C@@H](CCCCN)C(=O)N[C@@H](Cc1ccccc1)C(=O)NCC(=O)N[C@@H](CCCCN)C(=O)N[C@@H](C)C(=O)N[C@@H](Cc1ccccc1)C(=O)N[C@H](C(=O)NCC(=O)N[C@@H](CCC(=O)O)C(=O)N[C@H](C(=O)N[C@@H](CCSC)C(=O)N[C@@H](CC(N)=O)C(=O)N[C@@H](CO)C(=O)O)[C@@H](C)CC)C(C)C [MAGAININ 2] (H-GIGKFLHSAKKFGKAFVGEIMNS-OH) |  | 50 (≈ 20.3 µM) | 50 (≈ 20.3 µM) | 50 (≈ 20.3 µM) | 25 (≈ 10.1 µM) |
